Measured values taken from ChEMBL document CHEMBL4152256, “Structure-activity relationship of new antimalarial 1-aryl-3-susbtituted propanol derivatives: Synthesis, preliminary toxicity profiling, parasite life cycle stage studies, target exploration, and targeted delivery” (Eur J Med Chem, 2018).

Experiments:
Plasmodium falciparum [1] = assay: Antiplasmodial activity against chloroquine-sensitive Plasmodium falciparum 3D7 by [3H]-hypoxanthine incorporation assay; format: functional, organism-based; settings: Plasmodium falciparum, 3D7
Summary of the method: (§1)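 Blood-stage P. falciparum 3D7 and FCR-3 were tested by a modified [3H]-hypoxanthine incorporation assay. Chloroquine was the reference in all runs.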

[2] = Genotoxicity in Salmonella typhimurium TA1535 harboring pSK1002 assessed as survival at 0.125 mg/ml in absence of Sprague-Dawley rat liver S9 fraction after by SOS/umu assay relative to control; format: toxicity, organism-based; settings: salmonella enterica subsp. enterica serovar typhimurium, read-out: Survival
[3] = Genotoxicity in Salmonella typhimurium TA1535 harboring pSK1002 assessed as survival at 0.001 mg/ml in presence of Sprague-Dawley rat liver S9 fraction after by SOS/umu assay relative to control; format: toxicity, organism-based; settings: salmonella enterica subsp. enterica serovar typhimurium, read-out: Survival
[4] = Genotoxicity in Salmonella typhimurium TA1535 harboring pSK1002 assessed as survival at 0.004 mg/ml in presence of Sprague-Dawley rat liver S9 fraction after by SOS/umu assay relative to control; format: toxicity, organism-based; settings: salmonella enterica subsp. enterica serovar typhimurium, read-out: Survival
[5] = Genotoxicity in Salmonella typhimurium TA1535 harboring pSK1002 assessed as umu gene induction at 0.063 mg/ml in absence of Sprague-Dawley rat liver S9 fraction after by SOS/umu assay relative to control; format: toxicity, organism-based; settings: salmonella enterica subsp. enterica serovar typhimurium, read-out: FC
[6] = Genotoxicity in Salmonella typhimurium TA1535 harboring pSK1002 assessed as survival at 0.063 mg/ml in absence of Sprague-Dawley rat liver S9 fraction after by SOS/umu assay relative to control; format: toxicity, organism-based; settings: salmonella enterica subsp. enterica serovar typhimurium, read-out: Survival
[7] = Genotoxicity in Salmonella typhimurium TA1535 harboring pSK1002 assessed as survival at 0.063 mg/ml in presence of Sprague-Dawley rat liver S9 fraction after by SOS/umu assay relative to control; format: toxicity, organism-based; settings: salmonella enterica subsp. enterica serovar typhimurium, read-out: Survival
[8] = Genotoxicity in Salmonella typhimurium TA1535 harboring pSK1002 assessed as umu gene induction at 0.001 mg/ml in absence of Sprague-Dawley rat liver S9 fraction after by SOS/umu assay relative to control; format: toxicity, organism-based; settings: salmonella enterica subsp. enterica serovar typhimurium, read-out: FC
[9] = Genotoxicity in Salmonella typhimurium TA1535 harboring pSK1002 assessed as umu gene induction at 0.008 mg/ml in absence of Sprague-Dawley rat liver S9 fraction after by SOS/umu assay relative to control; format: toxicity, organism-based; settings: salmonella enterica subsp. enterica serovar typhimurium, read-out: FC
[10] = Genotoxicity in Salmonella typhimurium TA1535 harboring pSK1002 assessed as umu gene induction at 0.125 mg/ml in presence of Sprague-Dawley rat liver S9 fraction after by SOS/umu assay relative to control; format: toxicity, organism-based; settings: salmonella enterica subsp. enterica serovar typhimurium, read-out: FC
[11] = Genotoxicity in Salmonella typhimurium TA1535 harboring pSK1002 assessed as survival at 0.016 mg/ml in presence of Sprague-Dawley rat liver S9 fraction after by SOS/umu assay relative to control; format: toxicity, organism-based; settings: salmonella enterica subsp. enterica serovar typhimurium, read-out: Survival
[12] = Genotoxicity in Salmonella typhimurium TA1535 harboring pSK1002 assessed as survival at 0.001 mg/ml in absence of Sprague-Dawley rat liver S9 fraction after by SOS/umu assay relative to control; format: toxicity, organism-based; settings: salmonella enterica subsp. enterica serovar typhimurium, read-out: Survival
[13] = Genotoxicity in Salmonella typhimurium TA1535 harboring pSK1002 assessed as survival at 0.002 mg/ml in absence of Sprague-Dawley rat liver S9 fraction after by SOS/umu assay relative to control; format: toxicity, organism-based; settings: salmonella enterica subsp. enterica serovar typhimurium, read-out: Survival
[14] = Genotoxicity in Salmonella typhimurium TA1535 harboring pSK1002 assessed as umu gene induction at 0.063 mg/ml in presence of Sprague-Dawley rat liver S9 fraction after by SOS/umu assay relative to control; format: toxicity, organism-based; settings: salmonella enterica subsp. enterica serovar typhimurium, read-out: FC
[15] = Genotoxicity in Salmonella typhimurium TA1535 harboring pSK1002 assessed as umu gene induction at 0.004 mg/ml in absence of Sprague-Dawley rat liver S9 fraction after by SOS/umu assay relative to control; format: toxicity, organism-based; settings: salmonella enterica subsp. enterica serovar typhimurium, read-out: FC
[16] = Genotoxicity in Salmonella typhimurium TA1535 harboring pSK1002 assessed as survival at 0.004 mg/ml in absence of Sprague-Dawley rat liver S9 fraction after by SOS/umu assay relative to control; format: toxicity, organism-based; settings: salmonella enterica subsp. enterica serovar typhimurium, read-out: Survival
[17] = Genotoxicity in Salmonella typhimurium TA1535 harboring pSK1002 assessed as survival at 0.008 mg/ml in absence of Sprague-Dawley rat liver S9 fraction after by SOS/umu assay relative to control; format: toxicity, organism-based; settings: salmonella enterica subsp. enterica serovar typhimurium, read-out: Survival
[18] = Genotoxicity in Salmonella typhimurium TA1535 harboring pSK1002 assessed as survival at 0.031 mg/ml in presence of Sprague-Dawley rat liver S9 fraction after by SOS/umu assay relative to control; format: toxicity, organism-based; settings: salmonella enterica subsp. enterica serovar typhimurium, read-out: Survival
[19] = Genotoxicity in Salmonella typhimurium TA1535 harboring pSK1002 assessed as umu gene induction at 0.001 mg/ml in presence of Sprague-Dawley rat liver S9 fraction after by SOS/umu assay relative to control; format: toxicity, organism-based; settings: salmonella enterica subsp. enterica serovar typhimurium, read-out: FC
[20] = Genotoxicity in Salmonella typhimurium TA1535 harboring pSK1002 assessed as umu gene induction at 0.031 mg/ml in presence of Sprague-Dawley rat liver S9 fraction after by SOS/umu assay relative to control; format: toxicity, organism-based; settings: salmonella enterica subsp. enterica serovar typhimurium, read-out: FC
[21] = Genotoxicity in Salmonella typhimurium TA1535 harboring pSK1002 assessed as survival at 0.002 mg/ml in presence of Sprague-Dawley rat liver S9 fraction after by SOS/umu assay relative to control; format: toxicity, organism-based; settings: salmonella enterica subsp. enterica serovar typhimurium, read-out: Survival
[22] = Genotoxicity in Salmonella typhimurium TA1535 harboring pSK1002 assessed as survival at 0.016 mg/ml in absence of Sprague-Dawley rat liver S9 fraction after by SOS/umu assay relative to control; format: toxicity, organism-based; settings: salmonella enterica subsp. enterica serovar typhimurium, read-out: Survival
Plasmodium falciparum [23] = assay: Antiplasmodial activity against multidrug-resistant Plasmodium falciparum FCR-3 by [3H]-hypoxanthine incorporation assay; format: functional, organism-based, FCR-3/Gambia; settings: Plasmodium falciparum, FCR-3/Gambia; summary of the method: as §1
[24] = Genotoxicity in Salmonella typhimurium TA1535 harboring pSK1002 assessed as umu gene induction at 0.016 mg/ml in presence of Sprague-Dawley rat liver S9 fraction after by SOS/umu assay relative to control; format: toxicity, organism-based; settings: salmonella enterica subsp. enterica serovar typhimurium, read-out: FC
[25] = Genotoxicity in Salmonella typhimurium TA1535 harboring pSK1002 assessed as umu gene induction at 0.008 mg/ml in presence of Sprague-Dawley rat liver S9 fraction after by SOS/umu assay relative to control; format: toxicity, organism-based; settings: salmonella enterica subsp. enterica serovar typhimurium, read-out: FC
[26] = Genotoxicity in Salmonella typhimurium TA1535 harboring pSK1002 assessed as umu gene induction at 0.125 mg/ml in absence of Sprague-Dawley rat liver S9 fraction after by SOS/umu assay relative to control; format: toxicity, organism-based; settings: salmonella enterica subsp. enterica serovar typhimurium, read-out: FC
[27] = Genotoxicity in Salmonella typhimurium TA1535 harboring pSK1002 assessed as survival at 0.125 mg/ml in presence of Sprague-Dawley rat liver S9 fraction after by SOS/umu assay relative to control; format: toxicity, organism-based; settings: salmonella enterica subsp. enterica serovar typhimurium, read-out: Survival
[28] = Genotoxicity in Salmonella typhimurium TA1535 harboring pSK1002 assessed as umu gene induction at 0.004 mg/ml in presence of Sprague-Dawley rat liver S9 fraction after by SOS/umu assay relative to control; format: toxicity, organism-based; settings: salmonella enterica subsp. enterica serovar typhimurium, read-out: FC
[29] = Selectivity index, ratio of CC50 for human HepG2A16 cells by MTT assay to IC50 for multidrug-resistant Plasmodium falciparum FCR-3; format: toxicity; settings: HepG2A16 cells, read-out: Ratio CC50/IC50
Summary of the method: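 HepG2-A16 human hepatoma cells were tested by MTT viability assay to give CC50. Blood-stage activity was measured against the multidrug-resistant P. falciparum FCR-3 strain by [3H]-hypoxanthine incorporation to give IC50. SI = CC50 HepG2 / FCR-3 IC50.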

[30] = Cytotoxicity against human HepG2A16 cells by MTT assay; format: cell-based; settings: HepG2A16 cells
Summary of the method: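 MTT viability assay on HepG2-A16 cells, giving CC50 values.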

[31] = Genotoxicity in Salmonella typhimurium TA1535 harboring pSK1002 assessed as umu gene induction at 0.002 mg/ml in absence of Sprague-Dawley rat liver S9 fraction after by SOS/umu assay relative to control; format: toxicity, organism-based; settings: salmonella enterica subsp. enterica serovar typhimurium, read-out: FC
[32] = Genotoxicity in Salmonella typhimurium TA1535 harboring pSK1002 assessed as umu gene induction at 0.002 mg/ml in presence of Sprague-Dawley rat liver S9 fraction after by SOS/umu assay relative to control; format: toxicity, organism-based; settings: salmonella enterica subsp. enterica serovar typhimurium, read-out: FC
[33] = Genotoxicity in Salmonella typhimurium TA1535 harboring pSK1002 assessed as umu gene induction at 0.016 mg/ml in absence of Sprague-Dawley rat liver S9 fraction after by SOS/umu assay relative to control; format: toxicity, organism-based; settings: salmonella enterica subsp. enterica serovar typhimurium, read-out: FC
[34] = Genotoxicity in Salmonella typhimurium TA1535 harboring pSK1002 assessed as survival at 0.031 mg/ml in absence of Sprague-Dawley rat liver S9 fraction after by SOS/umu assay relative to control; format: toxicity, organism-based; settings: salmonella enterica subsp. enterica serovar typhimurium, read-out: Survival
[35] = Genotoxicity in Salmonella typhimurium TA1535 harboring pSK1002 assessed as survival at 0.008 mg/ml in presence of Sprague-Dawley rat liver S9 fraction after by SOS/umu assay relative to control; format: toxicity, organism-based; settings: salmonella enterica subsp. enterica serovar typhimurium, read-out: Survival
[36] = Genotoxicity in Salmonella typhimurium TA1535 harboring pSK1002 assessed as umu gene induction at 0.031 mg/ml in absence of Sprague-Dawley rat liver S9 fraction after by SOS/umu assay relative to control; format: toxicity, organism-based; settings: salmonella enterica subsp. enterica serovar typhimurium, read-out: FC

Compound	IC50 (Plasmodium falciparum [1])	viability at 0.125 mg/ml [2]	viability at 0.001 mg/ml [3]	viability at 0.004 mg/ml [4]	fold induction at 0.063 mg/ml [5]	viability at 0.063 mg/ml [6]	viability at 0.063 mg/ml [7]	fold induction at 0.001 mg/ml [8]	fold induction at 0.008 mg/ml [9]	fold induction at 0.125 mg/ml [10]	viability at 0.016 mg/ml [11]	viability at 0.001 mg/ml [12]	viability at 0.002 mg/ml [13]	fold induction at 0.063 mg/ml [14]	fold induction at 0.004 mg/ml [15]	viability at 0.004 mg/ml [16]	viability at 0.008 mg/ml [17]	viability at 0.031 mg/ml [18]	fold induction at 0.001 mg/ml [19]	fold induction at 0.031 mg/ml [20]	other results
O=[N+]([O-])c1ccccc1N1CCN(CCC(O)c2ccc(F)c3ccccc23)CC1 (configuration not stated)	0.92 µM	174%	77.8%	92.2%	0.8	118%	63.8%	1.1	1.7	1.3	64.5%	100%	111%	1.4	0.9	106%	87.9%	63.2%	1.4	1.9	viability at 0.002 mg/ml [21]: 84.3%; viability at 0.016 mg/ml [22]: 50.6%; IC50 (Plasmodium falciparum [23]): 2.62 µM; fold induction at 0.016 mg/ml [24]: 1.9; fold induction at 0.008 mg/ml [25]: 1; fold induction at 0.125 mg/ml [26]: 0.5; viability at 0.125 mg/ml [27]: 76.2%; fold induction at 0.004 mg/ml [28]: 1.2; selectivity ratio [29]: 8; CC50 [30]: 19.9 µM; fold induction at 0.002 mg/ml [31]: 0.9; fold induction at 0.002 mg/ml [32]: 0.7; fold induction at 0.016 mg/ml [33]: 2; viability at 0.031 mg/ml [34]: 66.8%; viability at 0.008 mg/ml [35]: 89.5%; fold induction at 0.031 mg/ml [36]: 1.5
O=[N+]([O-])c1ccc(N2CCN(CCC(O)c3ccc(F)c4ccccc34)CC2)cc1 (configuration not stated)	4.74 µM	145%	110%	109%	0.7	124%	118%	0.5	1.3	0.5	117%	88%	87%	0.5	1.2	84.9%	84.2%	122%	0.8	0.5	viability at 0.002 mg/ml [21]: 107%; viability at 0.016 mg/ml [22]: 83.8%; IC50 (Plasmodium falciparum [23]): 1.71 µM; fold induction at 0.016 mg/ml [24]: 0.5; fold induction at 0.008 mg/ml [25]: 0.6; fold induction at 0.125 mg/ml [26]: 0.6; viability at 0.125 mg/ml [27]: 128%; fold induction at 0.004 mg/ml [28]: 0.9; selectivity ratio [29]: 7; CC50 [30]: 12.5 µM; fold induction at 0.002 mg/ml [31]: 0.8; fold induction at 0.002 mg/ml [32]: 0.9; fold induction at 0.016 mg/ml [33]: 1.1; viability at 0.031 mg/ml [34]: 105%; viability at 0.008 mg/ml [35]: 118%; fold induction at 0.031 mg/ml [36]: 0.8
